According to ChEMBL document CHEMBL4765352, “Discovery of AdipoRon analogues as novel AMPK activators without inhibiting mitochondrial complex I” (Eur J Med Chem, 2020):
Activity calls are given as the source filed them. The calls are words filed in the database; no cut-off is given here.

What was measured:
[1] = test system: A549; assay: Activation of AMPK in human A549 cells harboring mutant LKB1; assay type: cell-based
[2] = test system: Huh-7; assay: Activation of AMPK in human HuH-7 cells assessed as increase in AMPK phosphorylation at 1 to 20 uM measured after 2 to 12 hrs by Western blotting analysis; assay type: cell-based; settings: filed as activator, dose 1-20 µM, time 2-12 hrs
Procedure, shortened: (§1)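 HepG2 and HuH-7 cells in medium with 10% FBS and penicillin/streptomycin at 37 °C, 5% CO₂. Treated with a range of concentrations for 2 h, or with 10 μM over a time course. Cells lysed in RIPA buffer with protease/phosphatase inhibitors; ~30 µg protein per lane blotted for p-AMPK, AMPK, p-ACC, ACC, with GAPDH or β-actin as loading control. Detected by ECL.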

[3] = Induction of cardiac hypertrophy in normal lean C57BL/6 mouse assessed as increase in cardiac glycogen level at 100 mg/kg, ig administered for 4 weeks by PAS staining based analysis; assay type: organism-based; settings: in vivo, po, 672 h
Procedure, shortened: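 Male C57BL/6 mice, 9 weeks old, dosed intragastrically daily for 4 weeks. After saline perfusion, organ weights and tibia length were recorded. Heart pieces were fixed in 4% paraformaldehyde, embedded in paraffin and stained with periodic acid-Schiff to show glycogen.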

[4] = test system: Mus musculus; assay: Activation of AMPK in normal lean C57BL/6 mouse assessed as increase in phosphorylated AMPK level in heart tissue at 100 mg/kg, ig administered for 4 weeks by Western blot analysis; assay type: functional, organism-based
Procedure, shortened: (§2)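 Male C57BL/6 mice, 9 weeks old, dosed intragastrically once daily for 4 weeks alongside vehicle controls. Heart and skeletal muscle were homogenized in RIPA buffer with protease/phosphatase inhibitors and centrifuged at 10,600 g for 20 min. About 30 µg protein was blotted for p-AMPK and p-ACC and detected by ECL.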

[5] = test system: C2C12; assay: Cytotoxicity against mouse C2C12 cells assessed as reduction in cell viability at 5 to 20 uM incubated for 24 to 72 hrs by MTT assay; assay type: cell-based; settings: c2c12, 20 µM, dose lower 5 µM, time lower 24 hrs, dose upper 20 µM, time upper 72 hrs
Procedure, shortened: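 MTT viability assay in C2C12, HepG2 and A549 cells. Exposure was 24 h or 72 h for C2C12 and 72 h for HepG2 and A549. Three replicates per group, compared with the 0 μM group by Student's t test.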

[6] = Induction of cardiac hypertrophy in db/db mouse assessed as increase in cardiac glycogen accumulation at 100 mg/kg, ig administered for 10 weeks; assay type: organism-based; settings: in vivo, po, 1680 h
[7] = test system: BEAS-2B; assay: Activation of AMPK in human BEAS-2B cells harboring wild type LKB1; assay type: cell-based; settings: filed as activator
[8] = species on record: Homo sapiens; assay: Activation of AMPK alpha2/beta2/gamma1 (unknown origin)
[9] = Toxicity in C57BL/6 mouse assessed as change in heart weight/body weight ratio at 50 to 200 mg/kg, ig administered for 4 weeks; assay type: organism-based; settings: in vivo, po, 672 h, dose 50-200 mg/kg
Procedure, shortened: (§3)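 Male C57BL/6 mice (6 per group) given 50, 100 or 200 mg/kg intragastrically daily for 4 weeks. Saline-perfused hearts were weighed and examined for gross morphology, with representative hearts chosen by similar body weight. Heart weight was expressed relative to body weight and to tibia length.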

[10] = test system: C2C12; assay: Activation of AMPK in mouse C2C12 cells with SiRNA-induced LKB1 knock down assessed as increase in ACC phosphorylation; assay type: cell-based
[11] = test system: Mus musculus; assay: Activation of AMPK in normal lean C57BL/6 mouse assessed as increase in phosphorylated ACC level in heart tissue at 100 mg/kg, ig administered for 4 weeks by Western blot analysis; assay type: functional, organism-based; procedure, shortened: as §2
[12] = Toxicity in C57BL/6 mouse assessed as change in gross morphology of heart at 50 to 200 mg/kg, ig administered for 4 weeks; assay type: organism-based; settings: in vivo, po, 672 h, dose 50-200 mg/kg; procedure, shortened: as §3
[13] = Metabolic stability in ICR/CD-1 mouse liver microsomes assessed as compound remaining preincubated for 5 mins followed by NADPH addition and measured up to 45 mins by LC/MS analysis; assay type: ADME, Microsome; settings: time 50 min, read-out: Stabilty
Procedure, shortened: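 Compound was preincubated with mouse (ICR/CD-1) or human liver microsomes in potassium phosphate buffer at 37 °C for 5 min, then NADPH was added to start the reaction. Samples were quenched with acetonitrile containing tolbutamide internal standard at 0, 5, 15, 30 and 45 min. Parent compound measured by LC/MS; ketanserin served as control.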

[14] = test system: C2C12; assay: Activation of AMPK in mouse C2C12 cells with SiRNA-induced LKB1 knock down assessed as increase in AMPK phosphorylation; assay type: cell-based
[15] = test system: HepG2; assay: Activation of AMPK in human HepG2 cells assessed as increase in ACC phosphorylation at 1 to 20 uM measured after 2 to 12 hrs by Western blotting analysis; assay type: cell-based; settings: filed as activator, dose 1-20 µM, time 2-12 hrs; procedure, shortened: as §1
[16] = test system: HepG2; assay: Activation of AMPK in human HepG2 cells assessed as increase in AMPK phosphorylation at 1 to 20 uM measured after 2 to 12 hrs by Western blotting analysis; assay type: cell-based; settings: filed as activator, dose 1-20 µM, time 2-12 hrs; procedure, shortened: as §1
[17] = test system: C2C12; assay: Activation of AMPK in mouse C2C12 cells assessed as increase in ACC phosphorylation at 10 uM by Western blotting analysis; assay type: cell-based; settings: filed as activator, time 0.5-24 hrs, TDE = time-dependent effect
Procedure, shortened: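 C2C12 myoblasts differentiated in DMEM with 2% horse serum for 5-7 days until myotubes formed. Treated for 2 h, either at 10 μM or across a concentration range, or at 10 μM over a time course. RIPA lysates (~30 µg protein) blotted for p-AMPK/AMPK and p-ACC/ACC, detected by ECL. The p-AMPK/AMPK ratio is expressed as fold of the DMSO vehicle.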

[18] = test system: C2C12; assay: Activation of AMPK in mouse C2C12 cells assessed as increase in AMPK phosphorylation in presence of CaMKKbeta inhibitor STO-609; assay type: cell-based; settings: filed as activator
[19] = test system: Mus musculus; assay: Activation of AMPK in normal lean C57BL/6 mouse assessed as increase in phosphorylated ACC level in skeletal muscle at 100 mg/kg, ig administered for 4 weeks by Western blot analysis; assay type: functional, organism-based; settings: Skeletal muscle tissue; procedure, shortened: as §2
[20] = Inhibition of mitochondrial complex 1 in human HepG2 cells assessed as increase in AMP/ATP ratio at 10 uM; assay type: cell-based; settings: hepg2, 10 µM
Procedure, shortened: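 HepG2 cells treated with 10 μM or 0.5 μM compound, or DMSO. Cellular ADP:ATP and AMP:ATP ratios were measured. Three replicates, given as mean ± SD and compared by Student's t test.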

[21] = test system: Mus musculus; assay: Hypoglycemic activity in 6 hrs fasted normal lean C57BL/6 mouse assessed as reduction in blood glucose level at 100 mg/kg, ig pretreated for 2 hrs followed by glucose challenge and measured up to 90 mins post glucose challenge starting from 120 mins prior to […] by IPGTT; assay type: functional, organism-based; settings: time 210.0 min
Procedure, shortened: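 C57BL/6 mice (male, 8-10 weeks, n=6 per group) fasted 6 h, then given compound or vehicle intragastrically. Two hours later, 20% glucose was injected i.p. at 2 g/kg. Tail-vein glucose read by glucometer at -120, 0, 20, 40, 60 and 90 min, and net AUC calculated. Doses were 25, 50 and 100 mg/kg.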

For `CC(C)(Oc1ccc(Cl)cc1)C(=O)Nc1ccc(OCc2ccc(C#N)cc2)cc1`, the Activity [1] was “inactive”, the Activity [2] was “Active” and the Activity [3] was “Non-Toxic”. For the same compound, the Activity [4] was “inactive”, the Activity [5] was “Non-Toxic” and the Activity [6] was “Non-Toxic”. The Activity [7] was “Active”, the Activity [8] was “inactive” and the Activity [9] was “Non-Toxic”. The Activity [10] was “inactive”, the Activity [11] was “inactive” and the Activity [12] was “Non-Toxic”. For the same compound, the remaining at 0.75 h [13] was 39%, the Activity [14] was “inactive” and the Activity [15] was “Active”. For the same compound, the Activity [16] was “Active”, the Activity [17] was “Tde” and the Activity [18] was “Active”. The Activity [19] was “Active”, the “inhibition (INH)” value [20] was “Not Active” and the Activity [21] was “Active”.
